# How the values were obtained:
# [1] = species on record: Homo sapiens; assay: (§1) In vitro inhibition of 5.86 uM ADP-induced human platelet aggregation in platelet rich plasma (PRP); format: functional
# Procedure, shortened: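 Human blood drawn into 1/10 volume 3.8% sodium citrate and spun 10 min at 140g to give platelet-rich plasma. Compound in DMSO added to PRP 3 min before 5.86 μM ADP. Aggregation read by Born turbidimetric aggregometry (Mustard modification) against vehicle controls over various concentrations. IC50 taken from dose-response curves, single determinations or mean of duplicates.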
# [2] = species on record: Homo sapiens; assay: as §1; format: functional; remark: listed apart in the source
# [3] = species on record: Homo sapiens; assay: Inhibitory concentration for displacing [3H]iloprost from human platelet membrane at 5.4 nM at 37 degree C
# [4] = species on record: Homo sapiens; assay: Compound tested for percent inhibition against 5.86 uM ADP-induced human platelet aggregation in platelet rich plasma (PRP); format: functional
# Procedure, shortened: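 Citrated human PRP (blood spun 10 min at 140g) preincubated 3 min with compound in DMSO, then challenged with 5.86 μM ADP. Born aggregometry (Mustard modification), compared with vehicle controls. Value is percent inhibition at a single stated concentration, from a single experiment or mean of duplicates.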
SMILES,IC50 [1] [nM],also measured
O=C(O)CCCCCCCCc1nc(-c2ccccc2)c(-c2ccccc2)o1,2500,–
O=C(O)CCCCOc1ccccc1-c1nc(-c2ccccc2)c(-c2ccccc2)o1,> 75000,–
O=C(O)CCCCCc1ocnc1-c1nc(-c2ccccc2)c(-c2ccccc2)o1,7200,–
O=C(O)COc1cccc(-c2ocnc2-c2nc(-c3ccccc3)c(-c3ccccc3)o2)c1,–,IC50 [2]: 27 nM; IC50 [3]: 5.4 nM
O=C(O)COc1cccc(-c2ccccc2-c2nc(-c3ccccc3)c(-c3ccccc3)o2)c1,11100,–
c1ccc(-c2nc(-c3ncoc3-c3cccc(OCc4nn[nH]n4)c3)oc2-c2ccccc2)cc1,130,–
O=C(O)CCCCCCc1ocnc1-c1nc(-c2ccccc2)c(-c2ccccc2)o1,420,–
N#CCOc1cccc(-c2ocnc2-c2nc(-c3ccccc3)c(-c3ccccc3)o2)c1,> 76000,Inhibition [4]: 14%
O=C(O)COc1cccc(-c2ocnc2-c2nc(-c3ccccc3)c(-c3ccccc3)[nH]2)c1,30,–
Cc1nc(-c2nc(-c3ccccc3)c(-c3ccccc3)o2)c(-c2cccc(OCC(=O)O)c2)o1,–,IC50 [2]: 50 nM; IC50 [3]: 36.6 nM
O=C(O)COc1cccc(-c2[nH]ncc2-c2nc(-c3ccccc3)c(-c3ccccc3)o2)c1,–,IC50 [2]: 180 nM
O=C(O)COc1cccc(-c2ocnc2-c2onc(-c3ccccc3)c2-c2ccccc2)c1,> 72000,Inhibition [4]: 36%
O=C(O)CCCc1ocnc1-c1nc(-c2ccccc2)c(-c2ccccc2)o1,> 80000,Inhibition [4]: 44%
O=C(O)COc1cccc(/C=C\c2nc(-c3ccccc3)c(-c3ccccc3)o2)c1,–,IC50 [3]: 6 nM
O=C(O)CCCOc1ccccc1-c1nc(-c2ccccc2)c(-c2ccccc2)o1,> 75000,–
Cn1ncc(-c2nc(-c3ccccc3)c(-c3ccccc3)o2)c1-c1cccc(OCC(=O)O)c1,–,IC50 [2]: 1060 nM; IC50 [3]: 337 nM
O=C(O)COc1cccc(-c2ocnc2-c2nnc(-c3ccccc3)n2-c2ccccc2)c1,> 70000,–
O=C(O)COc1ccc(-c2ocnc2-c2nc(-c3ccccc3)c(-c3ccccc3)o2)cc1,> 73000,Inhibition [4]: 44%
O=C(O)CCCCc1ocnc1-c1nc(-c2ccccc2)c(-c2ccccc2)o1,15900,–
Cn1cc(-c2nc(-c3ccccc3)c(-c3ccccc3)o2)c(-c2cccc(OCC(=O)O)c2)n1,–,IC50 [2]: 650 nM; IC50 [3]: 302 nM
O=C(O)CCCCCCCc1ocnc1-c1nc(-c2ccccc2)c(-c2ccccc2)o1,11600,–
O=C(O)COc1cccc(-c2ocnc2-c2nc(-c3ccccc3)c(-c3ccccc3)s2)c1,150,–
O=C(O)COc1cccc(-c2oc(-c3ccccc3)nc2-c2nc(-c3ccccc3)c(-c3ccccc3)o2)c1,> 60000,Inhibition [4]: 36%
O=C(O)COc1cccc(-c2ncoc2-c2nc(-c3ccccc3)c(-c3ccccc3)o2)c1,160,–
Cc1ccc(-c2nc(-c3ncoc3-c3cccc(OCC(=O)O)c3)oc2-c2ccc(C)cc2)cc1,100,–
O=C(O)COc1cccc(-c2ocnc2-c2nc(-c3ccsc3)c(-c3ccsc3)o2)c1,450,–
CCCCC[C@H](O)/C=C/[C@@H]1[C@H]2C/C(=C/CCCC(=O)O)O[C@H]2C[C@H]1O [EPOPROSTENOL],8,–
CC#CCC(C)[C@H](O)/C=C/[C@@H]1[C@H]2C/C(=C/CCCC(=O)O)C[C@H]2C[C@H]1O (some centres not stated) [ILOPROST],–,IC50 [3]: 47.7 nM

# Source: ChEMBL document CHEMBL1126926, “Nonprostanoid prostacyclin mimetics. 5. Structure-activity relationships associated with [3-[4-(4,5-diphenyl-2-oxazolyl)-5- oxazolyl]phenoxy]acetic acid” (J Med Chem, 1993)
